pIC50: −log10 of the molar value. In brackets after ≈: the same amount, converted by molar mass.
Experiments:
[1] = Drug concentration in Sprague-Dawley rat plasma at 5 mg/kg,po measured after 96 hrs; assay type: ADME, organism-based
Procedure, shortened: (§1)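 Tissue distribution study in CD-1 mice (6.25 mg/kg oral) and SD rats (5.0 mg/kg oral). Lung concentration (ng/g) and plasma concentration (ng/mL) measured 96 h after dosing. Lung/plasma ratio is lung concentration divided by plasma concentration.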

[2] = Toxicity in Beagle dog assessed as effect on electrocardiogram at 200 mg/kg,po; assay type: organism-based, Canis lupus familiaris; settings: in vivo
Procedure, shortened: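 14-day GLP toxicology study in Beagle dogs; oral dosing once daily at 200 mg/kg, given in parallel with the reference drug. ECG recorded daily to detect qualitative changes and QTc interval prolongation.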

[3] = Plasma protein binding in human assessed as bound fraction; assay type: ADME, cell-free; settings: read-out: PPB
Cytochrome P450 2C9 = Cytochrome P450 2C9 (Homo sapiens, UniProt P11712); assay: Inhibition of CYP2C9 (unknown origin); assay type: ADME
Chain of Cytochrome P450 2C9 (P11712 whole entry, canonical isoform): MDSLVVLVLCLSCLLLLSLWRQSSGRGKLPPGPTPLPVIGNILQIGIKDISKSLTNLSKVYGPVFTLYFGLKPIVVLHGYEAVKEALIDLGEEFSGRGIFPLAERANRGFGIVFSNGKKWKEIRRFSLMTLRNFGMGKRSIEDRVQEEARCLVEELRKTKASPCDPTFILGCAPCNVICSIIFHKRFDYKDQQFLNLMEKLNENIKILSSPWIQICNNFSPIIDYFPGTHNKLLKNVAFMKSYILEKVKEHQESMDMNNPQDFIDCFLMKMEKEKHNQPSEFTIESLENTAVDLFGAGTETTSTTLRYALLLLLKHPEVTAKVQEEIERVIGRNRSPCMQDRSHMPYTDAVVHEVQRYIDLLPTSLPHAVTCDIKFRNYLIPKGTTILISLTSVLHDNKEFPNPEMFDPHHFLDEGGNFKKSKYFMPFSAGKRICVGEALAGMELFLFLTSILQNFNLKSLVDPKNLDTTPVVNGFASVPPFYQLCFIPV
Procedure, shortened: (§2)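 Each CYP isoform screened for inhibition at a single test concentration of 10 μM.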

[4] = Apparent permeability across basolateral side to apical side in dog MDCK cells; assay type: ADME, cell-based, Canis lupus familiaris
[5] = Toxicity in Sprague-Dawley rat assessed as death at 200 mg/kg,po measured after 12 days; assay type: organism-based; settings: in vivo, 288 h, time 12 day
[6] = Plasma protein binding in rat assessed as bound fraction; assay type: ADME, cell-free; settings: read-out: PPB
[7] = Cytotoxicity against human HeLa cells; assay type: toxicity, cell-based
[8] = Cytotoxicity against African green monkey Vero cells; assay type: toxicity, cell-based; settings: chlorocebus sabaeus
Cytochrome P450 2C19 = Cytochrome P450 2C19 (Homo sapiens, UniProt P33261); assay: Inhibition of CYP2C19 (unknown origin); assay type: ADME; procedure, shortened: as §2
Chain of Cytochrome P450 2C19 (P33261 whole entry): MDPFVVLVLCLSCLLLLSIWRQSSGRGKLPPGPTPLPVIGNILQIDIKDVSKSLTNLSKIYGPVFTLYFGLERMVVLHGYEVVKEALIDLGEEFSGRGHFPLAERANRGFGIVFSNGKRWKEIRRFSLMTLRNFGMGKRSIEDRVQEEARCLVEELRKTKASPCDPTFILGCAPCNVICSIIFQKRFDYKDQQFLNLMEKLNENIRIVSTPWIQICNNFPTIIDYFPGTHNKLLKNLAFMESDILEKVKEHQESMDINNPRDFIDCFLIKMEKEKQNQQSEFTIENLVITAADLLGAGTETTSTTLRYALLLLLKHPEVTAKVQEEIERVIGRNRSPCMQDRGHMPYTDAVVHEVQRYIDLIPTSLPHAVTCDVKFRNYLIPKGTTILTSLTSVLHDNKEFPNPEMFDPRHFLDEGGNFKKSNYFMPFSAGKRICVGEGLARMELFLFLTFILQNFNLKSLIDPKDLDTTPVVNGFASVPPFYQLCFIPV

[9] = Ratio of drug concentration in CD-1 mouse lung to plasma at 6.25 mg/kg,po measured after 96 hrs; assay type: ADME, organism-based; procedure, shortened: as §1
[10] = tested on: Mycobacterium tuberculosis; assay: Antimycobacterial activity against drug-sensitive Mycobacterium tuberculosis assessed as mycobacterial growth inhibition; assay type: functional
[11] = Drug concentration in Sprague-Dawley rat lung at 5 mg/kg,po measured after 96 hrs; assay type: ADME, organism-based; settings: read-out: Ct; procedure, shortened: as §1
[12] = Apparent permeability across apical side to basolateral side in dog MDCK cells; assay type: ADME, cell-based, Canis lupus familiaris
[13] = Drug concentration in CD-1 mouse lung at 6.25 mg/kg,po measured after 96 hrs; assay type: ADME, organism-based; settings: read-out: Ct; procedure, shortened: as §1
[14] = tested on: Mycobacterium tuberculosis; assay: Antimycobacterial activity against Mycobacterium tuberculosis H37Rv assessed as mycobacterial growth inhibition by low oxygen recovery assay; assay type: functional
Procedure, shortened: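 M. tuberculosis H37Rv under hypoxic conditions, low-oxygen recovery assay (LORA) following Cho et al. Read-out is MIC.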

[15] = Drug concentration in CD-1 mouse plasma at 6.25 mg/kg,po measured after 96 hrs; assay type: ADME, organism-based; procedure, shortened: as §1
[16] = Ratio of drug concentration in Sprague-Dawley rat lung to plasma at 5 mg/kg,po measured after 96 hrs; assay type: ADME, organism-based; procedure, shortened: as §1
[17] = AUC in Sprague-Dawley rat at 200 mg/kg,po measured after 12 days; assay type: ADME, organism-based; parameters: time 12 day, dose 200 mg/kg, route po; settings: in vivo
Procedure, shortened: (§3)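 14-day pilot toxicology study in rats, 8 males and 8 females per dose level. Daily oral dosing, with 200 mg/kg as the high dose. Drug exposure is reported as AUC in µM·h.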

Cytochrome P450 1A2 = biological target: T1, Cytochrome P450 1A2 (Homo sapiens, UniProt P05177); assay: Inhibition of CYP1A2 (unknown origin); assay type: ADME; procedure, shortened: as §2
T1 sequence (P05177 whole entry): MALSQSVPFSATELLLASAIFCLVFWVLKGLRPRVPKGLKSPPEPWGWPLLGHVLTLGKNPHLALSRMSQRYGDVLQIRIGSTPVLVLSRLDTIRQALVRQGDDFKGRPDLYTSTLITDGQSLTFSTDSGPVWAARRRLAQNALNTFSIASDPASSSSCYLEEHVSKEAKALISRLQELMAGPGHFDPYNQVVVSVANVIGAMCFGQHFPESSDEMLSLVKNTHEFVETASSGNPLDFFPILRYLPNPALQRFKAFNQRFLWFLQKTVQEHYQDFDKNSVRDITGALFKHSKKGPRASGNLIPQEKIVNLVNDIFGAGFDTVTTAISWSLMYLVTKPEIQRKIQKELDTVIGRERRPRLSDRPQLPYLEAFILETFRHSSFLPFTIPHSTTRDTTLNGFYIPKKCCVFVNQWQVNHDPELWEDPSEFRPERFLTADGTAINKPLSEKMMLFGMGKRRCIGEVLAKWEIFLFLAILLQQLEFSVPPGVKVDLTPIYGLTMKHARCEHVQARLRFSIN

[18] = tested on: Mycobacterium tuberculosis; assay: Antimycobacterial activity against Mycobacterium tuberculosis H37Rv assessed as mycobacterial growth inhibition by microplate alamar blue assay; assay type: functional
Procedure, shortened: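 M. tuberculosis H37Rv under normoxic conditions, microplate alamar blue assay (MABA) following Cho et al. Read-out is MIC.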

Cytochrome P450 2D6 = Cytochrome P450 2D6 (Homo sapiens, UniProt P10635); assay: Inhibition of CYP2D6 (unknown origin); assay type: ADME; procedure, shortened: as §2
Chain of Cytochrome P450 2D6 (P10635 whole entry): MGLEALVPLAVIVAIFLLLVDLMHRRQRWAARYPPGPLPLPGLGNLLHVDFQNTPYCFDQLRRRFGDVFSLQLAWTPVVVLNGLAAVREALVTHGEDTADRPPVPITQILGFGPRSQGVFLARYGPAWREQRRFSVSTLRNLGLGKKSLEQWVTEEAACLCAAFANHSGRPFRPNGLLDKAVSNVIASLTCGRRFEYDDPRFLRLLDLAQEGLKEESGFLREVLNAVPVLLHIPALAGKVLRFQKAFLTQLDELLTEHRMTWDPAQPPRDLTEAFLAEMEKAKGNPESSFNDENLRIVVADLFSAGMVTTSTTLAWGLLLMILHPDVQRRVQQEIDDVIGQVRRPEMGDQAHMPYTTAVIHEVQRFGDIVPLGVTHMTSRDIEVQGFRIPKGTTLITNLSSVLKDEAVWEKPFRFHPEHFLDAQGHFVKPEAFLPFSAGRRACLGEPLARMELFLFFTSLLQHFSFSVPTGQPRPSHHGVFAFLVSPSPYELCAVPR

[19] = Half life in Beagle dog at 0.5 mg/kg,iv; assay type: ADME, organism-based, Canis lupus familiaris; settings: in vivo
Procedure, shortened: (§4)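 Beagle dogs. Single iv dose of 0.5 mg/kg. Clearance and half-life are derived from plasma concentration-time data.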

[20] = Oral bioavailability in Sprague-Dawley rat at 5 mg/kg; assay type: ADME, organism-based; settings: in vivo
[21] = Oral bioavailability in Beagle dog at 2 mg/kg; assay type: ADME, organism-based, Canis lupus familiaris; settings: in vivo
[22] = Microsomal stability in mouse liver microsomes assessed as clearance; assay type: ADME, Microsome; settings: read-out: CLH
[23] = Efflux ratio of apparent permeability across basolateral to apical over apical to basolateral membrane in dog MDCK cells; assay type: ADME, cell-based, Canis lupus familiaris
[24] = Cmax in mouse at 6.25 mg/kg,po; assay type: ADME, organism-based; parameters: dose 6.25 mg/kg, route po; settings: in vivo
[25] = Toxicity in Sprague-Dawley rat assessed as death at 200 mg/kg,po measured after 14 days; assay type: organism-based; settings: in vivo, 336 h, time 14 day
Procedure, shortened: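 14-day pilot oral toxicology study in rats, 8 males and 8 females per dose level. Dosing once daily at 30, 100 and 200 mg/kg, with the reference drug at 200 mg/kg. Deaths counted over the 14 days; drug exposure (AUC) recorded in the high-dose groups.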

[26] = AUC in Sprague-Dawley rat at 200 mg/kg,po measured after 14 days; assay type: ADME, organism-based; parameters: dose 200 mg/kg, time 14 day, route po; settings: in vivo; procedure, shortened: as §3
[27] = Clearance in Sprague-Dawley rat at 1 mg/kg,iv; assay type: ADME, organism-based; settings: in vivo
Procedure, shortened: (§5)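 SD rats. Single iv dose of 1 mg/kg. Clearance and half-life are derived from plasma concentration-time data.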

[28] = Clearance in mouse at 1 mg/kg,iv; assay type: ADME, organism-based; settings: in vivo
Procedure, shortened: (§6)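 CD-1 mice. Single iv dose of 1 mg/kg. Clearance and half-life are derived from plasma concentration-time data.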

[29] = AUC (0 to last) in mouse at 6.25 mg/kg,po; assay type: ADME, organism-based; parameters: time 0 - last, dose 6.25 mg/kg, route po; settings: in vivo
[30] = Cmax in Sprague-Dawley rat at 5 mg/kg,po; assay type: ADME, organism-based; parameters: dose 5 mg/kg, route po; settings: in vivo
[31] = Volume of distribution at steady state in mouse at 1 mg/kg,iv; assay type: ADME, organism-based; settings: in vivo, read-out: Vdss
Procedure, shortened: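 PK in CD-1 mice at 1 mg/kg iv and 6.25 mg/kg po. Vd, CL and t1/2 taken from the iv arm; Cmax, AUC0-last and F% taken from the oral arm.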

[32] = Half life in mouse at 1 mg/kg,iv; assay type: ADME, organism-based; settings: in vivo; procedure, shortened: as §6
[33] = AUC (0 to last) in Sprague-Dawley rat at 5 mg/kg,po; assay type: ADME, organism-based; parameters: time 0 - last, dose 5 mg/kg, route po; settings: in vivo
[34] = Volume of distribution at steady state in Sprague-Dawley rat at 1 mg/kg,iv; assay type: ADME, organism-based; settings: in vivo, read-out: Vdss
Procedure, shortened: (§7)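 PK in SD rats (1 mg/kg iv, 5.0 mg/kg po) and Beagle dogs (0.5 mg/kg iv, 2.0 mg/kg po). Vd taken from the iv arm, alongside CL and t1/2. Cmax and AUC0-last taken from the oral arm; F% calculated.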

[35] = Clearance in Beagle dog at 0.5 mg/kg,iv; assay type: ADME, organism-based, Canis lupus familiaris; settings: in vivo; procedure, shortened: as §4
[36] = Microsomal stability in human liver microsomes assessed as clearance; assay type: ADME, Microsome; settings: read-out: CLH
[37] = Volume of distribution at steady state in Beagle dog at 0.5 mg/kg,iv; assay type: ADME, organism-based, Canis lupus familiaris; settings: in vivo, read-out: Vdss; procedure, shortened: as §7
[38] = biological target: Voltage-gated inwardly rectifying potassium channel KCNH2 (Homo sapiens, UniProt Q12809); assay: Inhibition of human ERG; assay type: toxicity
Chain of Voltage-gated inwardly rectifying potassium channel KCNH2 (Q12809 whole entry): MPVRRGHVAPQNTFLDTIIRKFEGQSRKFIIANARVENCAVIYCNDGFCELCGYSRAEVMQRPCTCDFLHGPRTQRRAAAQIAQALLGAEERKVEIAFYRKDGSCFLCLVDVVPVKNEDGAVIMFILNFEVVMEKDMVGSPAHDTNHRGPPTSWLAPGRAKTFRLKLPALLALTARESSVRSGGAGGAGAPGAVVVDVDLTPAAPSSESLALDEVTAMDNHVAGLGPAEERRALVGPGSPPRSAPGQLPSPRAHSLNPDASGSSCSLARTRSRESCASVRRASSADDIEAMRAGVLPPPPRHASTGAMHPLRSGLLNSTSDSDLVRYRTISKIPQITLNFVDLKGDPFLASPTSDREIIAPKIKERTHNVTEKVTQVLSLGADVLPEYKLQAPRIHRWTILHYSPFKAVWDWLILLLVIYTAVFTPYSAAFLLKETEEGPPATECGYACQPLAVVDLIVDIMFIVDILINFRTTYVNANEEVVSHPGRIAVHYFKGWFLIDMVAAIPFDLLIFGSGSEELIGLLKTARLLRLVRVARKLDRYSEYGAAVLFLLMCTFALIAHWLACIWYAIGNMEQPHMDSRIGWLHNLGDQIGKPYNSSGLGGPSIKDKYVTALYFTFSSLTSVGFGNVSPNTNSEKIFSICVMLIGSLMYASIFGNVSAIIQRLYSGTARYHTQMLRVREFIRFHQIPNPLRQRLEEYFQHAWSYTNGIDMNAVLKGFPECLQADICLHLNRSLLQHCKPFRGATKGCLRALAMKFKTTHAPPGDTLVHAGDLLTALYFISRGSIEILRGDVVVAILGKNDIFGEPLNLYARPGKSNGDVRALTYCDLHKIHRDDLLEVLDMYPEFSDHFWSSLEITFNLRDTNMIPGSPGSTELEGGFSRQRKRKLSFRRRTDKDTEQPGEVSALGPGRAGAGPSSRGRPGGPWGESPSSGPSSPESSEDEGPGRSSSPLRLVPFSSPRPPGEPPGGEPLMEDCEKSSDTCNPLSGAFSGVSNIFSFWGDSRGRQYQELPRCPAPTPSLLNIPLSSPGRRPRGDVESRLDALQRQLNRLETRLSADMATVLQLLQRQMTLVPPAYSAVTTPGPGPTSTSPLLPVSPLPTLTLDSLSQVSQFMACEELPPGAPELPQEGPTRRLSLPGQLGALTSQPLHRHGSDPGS

[39] = Cmax in Beagle dog at 2 mg/kg,po; assay type: ADME, organism-based, Canis lupus familiaris; parameters: dose 2 mg/kg, route po; settings: in vivo
[40] = Oral bioavailability in mouse at 6.25 mg/kg; assay type: ADME, organism-based; settings: in vivo
[41] = Microsomal stability in rat liver microsomes assessed as clearance; assay type: ADME, Microsome; settings: read-out: CLH
[42] = Half life in Sprague-Dawley rat at 1 mg/kg,iv; assay type: ADME, organism-based; settings: in vivo; procedure, shortened: as §5
[43] = AUC (0 to last) in Beagle dog at 2 mg/kg,po; assay type: ADME, organism-based, Canis lupus familiaris; parameters: time 0 - last, dose 2 mg/kg, route po; settings: in vivo
Cytochrome P450 3A4 = Cytochrome P450 3A4 (Homo sapiens, UniProt P08684); assay: Inhibition of CYP3A4 (unknown origin); assay type: ADME; procedure, shortened: as §2
Chain of Cytochrome P450 3A4 (P08684 whole entry): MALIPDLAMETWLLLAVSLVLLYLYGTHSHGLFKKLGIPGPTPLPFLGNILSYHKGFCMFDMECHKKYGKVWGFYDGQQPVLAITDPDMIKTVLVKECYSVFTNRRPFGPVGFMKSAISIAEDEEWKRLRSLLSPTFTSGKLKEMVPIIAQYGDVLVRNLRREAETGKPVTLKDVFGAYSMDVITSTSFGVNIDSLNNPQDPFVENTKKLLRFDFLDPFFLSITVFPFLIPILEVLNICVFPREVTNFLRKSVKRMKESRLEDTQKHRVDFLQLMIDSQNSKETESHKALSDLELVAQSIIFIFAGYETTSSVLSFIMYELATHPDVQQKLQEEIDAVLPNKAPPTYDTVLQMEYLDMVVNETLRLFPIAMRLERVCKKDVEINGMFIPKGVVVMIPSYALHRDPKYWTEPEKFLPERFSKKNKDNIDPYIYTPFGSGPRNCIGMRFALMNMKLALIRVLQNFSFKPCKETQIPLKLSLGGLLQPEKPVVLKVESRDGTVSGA

COc1nc2ccc(Br)cc2cc1[C@@H](c1ccccc1)[C@@](O)(CCN(C)C)c1cccc2ccccc12 [BEDAQUILINE]
concentration at 96 h [1]: 1.52 ng/mL
Activity [2]: 10%
fraction unbound [3]: < 0.01
pIC50 (Cytochrome P450 2C9): < 5.00
Papp B→A [4]: 0.09 ×10⁻⁶ cm/s
Activity [5]: Toxic
fraction unbound [6]: < 0.01
CC50 [7]: > 64 µg/mL
CC50 [8]: > 50 µg/mL
pIC50 (Cytochrome P450 2C19): < 5.00
Kp at 96 h [9]: 29.6
MIC50 [10]: 0.029 µg/mL (≈ 0.0522 µM)
MIC90 [10]: 0.043 µg/mL (≈ 0.0774 µM)
concentration at 96 h [11]: 58.8 ng/g
Papp A→B [12]: 0.06 ×10⁻⁶ cm/s
concentration at 96 h [13]: 135 ng/g
MIC [14]: < 0.2 µg/mL
concentration at 96 h [15]: 4.56 ng/mL
Kp at 96 h [16]: 38.7
AUC at 288 h [17]: 109 µM·h
pIC50 (Cytochrome P450 1A2): < 5.00
MIC [18]: 0.03 µg/mL (≈ 0.054 µM)
pIC50 (Cytochrome P450 2D6): < 5.00

COc1nc(-c2ccc(Cl)cc2)ccc1[C@@H](c1ccccc1)[C@@](O)(CCN(C)C)c1cccc2ccccc12
concentration at 96 h [1]: 4.74 ng/mL
half-life [19]: 56.2 h
Activity [2]: Non-Toxic
bioavailability [20]: 36.7%
bioavailability [21]: 58.9%
microsomal CLint [22]: 71.3 µL/min/mg
efflux ratio [23]: 2.54
Cmax [24]: 503 ng/mL
Activity [25]: Toxic
AUC at 336 h [26]: 248 µM·h
fraction unbound [3]: < 0.01
clearance [27]: 8.25 mL/min/kg
clearance [28]: 3.59 mL/min/kg
pIC50 (Cytochrome P450 2C9): < 5.00
AUC(0-t) [29]: 10200 ng·h/mL
Cmax [30]: 328 ng/mL
Vd [31]: 10.4 L/kg
Papp B→A [4]: 0.11 ×10⁻⁶ cm/s
fraction unbound [6]: < 0.01
half-life [32]: 46.3 h
CC50 [7]: > 64 µg/mL
AUC(0-t) [33]: 4080 ng·h/mL
Vd [34]: 9.2 L/kg
CC50 [8]: > 50 µg/mL
pIC50 (Cytochrome P450 2C19): < 5.00
Kp at 96 h [9]: 33.7
clearance [35]: 2.04 mL/min/kg
microsomal CLint [36]: 39.4 µL/min/mg
Vd [37]: 6.04 L/kg
MIC50 [10]: 0.083 µg/mL (≈ 0.155 µM)
MIC90 [10]: 0.152 µg/mL (≈ 0.283 µM)
concentration at 96 h [11]: 337 ng/g
Papp A→B [12]: 0.04 ×10⁻⁶ cm/s
concentration at 96 h [13]: 857 ng/g
pIC50 [38]: < 4.52
Cmax [39]: 390 ng/mL
MIC [14]: 0.56 µg/mL (≈ 1.04 µM)
bioavailability [40]: 40.7%
concentration at 96 h [15]: 25.4 ng/mL
Kp at 96 h [16]: 71.1
microsomal CLint [41]: 45.7 µL/min/mg
half-life [42]: 25.6 h
pIC50 (Cytochrome P450 1A2): < 5.00
AUC(0-t) [43]: 8500 ng·h/mL
MIC [18]: 0.08 µg/mL (≈ 0.149 µM)
pIC50 (Cytochrome P450 2D6): < 5.00
pIC50 (Cytochrome P450 3A4): < 5.00
